Measurements taken from ChEMBL document CHEMBL1122147, “N,N'-Dialkyl-1,2-bis(hydroxyphenyl)ethylenediamines and N,N-dialkyl-4,5-bis(4-hydroxyphenyl)imidazolidines: syntheses and evaluation of their mammary tumor inhibiting activity” (1982).
Active and inactive are the calls of the source. The calls are words filed in the database; no cut-off is given here.

Columns and labels:
[1] = target: T1, Estrogen receptor (Mus musculus) (UniProt O08537+P19785); experiment: Binding affinity for murine Estrogen receptor; format: protein assay
T1 sequence (O08537 whole entry, looked up): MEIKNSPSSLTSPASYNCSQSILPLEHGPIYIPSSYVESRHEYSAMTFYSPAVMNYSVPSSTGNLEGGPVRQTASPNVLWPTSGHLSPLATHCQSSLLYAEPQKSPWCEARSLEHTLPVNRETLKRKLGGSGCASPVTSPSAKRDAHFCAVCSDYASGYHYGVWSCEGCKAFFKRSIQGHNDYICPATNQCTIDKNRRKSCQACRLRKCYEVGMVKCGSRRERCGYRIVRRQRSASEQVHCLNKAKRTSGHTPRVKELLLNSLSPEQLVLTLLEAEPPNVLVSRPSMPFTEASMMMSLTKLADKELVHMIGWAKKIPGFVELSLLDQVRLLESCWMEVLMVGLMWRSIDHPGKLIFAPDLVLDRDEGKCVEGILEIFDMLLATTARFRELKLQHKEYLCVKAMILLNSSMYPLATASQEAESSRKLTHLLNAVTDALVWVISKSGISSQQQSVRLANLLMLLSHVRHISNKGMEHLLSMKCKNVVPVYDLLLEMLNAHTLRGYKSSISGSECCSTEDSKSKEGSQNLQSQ
T1 sequence (P19785 whole entry, looked up): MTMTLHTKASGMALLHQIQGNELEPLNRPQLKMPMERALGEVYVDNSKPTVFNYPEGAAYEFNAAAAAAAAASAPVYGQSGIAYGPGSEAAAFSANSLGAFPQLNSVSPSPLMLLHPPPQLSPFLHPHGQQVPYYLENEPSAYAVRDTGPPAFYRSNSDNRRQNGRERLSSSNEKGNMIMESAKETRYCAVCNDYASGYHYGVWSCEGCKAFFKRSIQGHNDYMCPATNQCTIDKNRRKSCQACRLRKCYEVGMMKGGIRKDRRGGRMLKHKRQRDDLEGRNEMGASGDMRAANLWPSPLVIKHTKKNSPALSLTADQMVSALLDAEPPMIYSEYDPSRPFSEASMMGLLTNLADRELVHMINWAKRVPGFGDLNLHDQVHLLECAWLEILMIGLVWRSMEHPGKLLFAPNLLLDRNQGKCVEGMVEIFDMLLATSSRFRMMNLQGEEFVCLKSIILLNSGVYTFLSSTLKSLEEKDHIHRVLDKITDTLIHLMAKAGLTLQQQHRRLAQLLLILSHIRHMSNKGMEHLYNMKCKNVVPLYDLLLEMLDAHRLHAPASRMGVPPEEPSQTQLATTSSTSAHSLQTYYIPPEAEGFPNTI

[2] = target: T1, Estrogen receptor (Mus musculus); experiment: (§1) Binding affinity for murine Estrogen receptor; No affinity; format: protein assay
[3] = target: T1, Estrogen receptor (Mus musculus); experiment: as §1; format: protein assay; remark: listed apart in the source
[4] = target: T1, Estrogen receptor (Mus musculus); experiment: In vitro inhibition of murine Estrogen receptor; format: protein assay; parameters: concentration or dose not given beside the values; settings: concentration not given here
Rattus norvegicus [5] = experiment: Inhibition of the DMBA-induced mammary carcinoma in 8 rats at 15 mg/kg dose; not significant; format: functional
Summary of the method: (§2)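 Established DMBA-induced mammary carcinoma, Sprague-Dawley rats; compound in arachis oil sc three times weekly (Mon, Wed, Fri). Starting tumor area above 140 mm² per animal; percent increase of tumor area after 28 days of therapy, mean values; significance by Wilcoxon-Mann-Whitney U test.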

Rattus norvegicus [6] = organism: Rattus norvegicus; experiment: p-Nitrophenylphosphatase activity in proliferating DMBA-induced mammary tumor in rats; format: functional
Summary of the method: (§3)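 DMBA-induced rat mammary tumors, growing versus regressing, assayed for glucose-6-phosphate plus 6-phosphogluconate dehydrogenase and p-nitrophenylphosphatase activities (μM/mL); mean ± SD, growing vs regressing compared by Student's t test.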

Rattus norvegicus [7] = organism: Rattus norvegicus; experiment: Dehydrogenase activity in regressing DMBA-induced mammary tumor in rats; format: functional; summary of the method: as §3
Rattus norvegicus [8] = organism: Rattus norvegicus; experiment: p-Nitrophenylphosphatase activity in regressing DMBA-induced mammary tumor in rats; not significant; format: functional; summary of the method: as §3
Rattus norvegicus [9] = experiment: Inhibition of the DMBA-induced mammary carcinoma in 10 rats at 20 mg/kg dose; format: functional; summary of the method: as §2
Rattus norvegicus [10] = organism: Rattus norvegicus; experiment: Dehydrogenase activity in proliferating DMBA-induced mammary tumor in rats; format: functional; summary of the method: as §3
Rattus norvegicus [11] = experiment: Inhibition of the DMBA-induced mammary carcinoma in 11 rats at 25 mg/kg dose; not significant; format: functional; summary of the method: as §2
MCF7 [12] = experiment: Incorporation of [3H]thymidine into estrogen-responsive MCF-7 human breast tumor cells at 10e-8 M concentration with hexestrol; dpm/dish; format: functional
Summary of the method: (§4)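 MCF-7 cells plated in medium with 10% FCS, switched next day to 5% dextran-charcoal-stripped calf serum, medium renewed every 72 h. At ~60% confluence compounds added in ethanol (0.1% final), 60 h incubation; 1 μCi [3H]thymidine per well for last 2 h. Acid (10% Cl3AcOH)-precipitable counts from sonicate, dpm/dish, mean of six dishes ± SD.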

MCF7 [13] = experiment: Incorporation of [3H]thymidine into estrogen-responsive MCF-7 human breast tumor cells at 10e-8 M with hexestrol; format: functional; summary of the method: as §4
MCF7 [14] = experiment: Incorporation of [3H]thymidine into estrogen-responsive MCF-7 human breast tumor cells at 10e-5 M; format: functional; summary of the method: as §4
MCF7 [15] = experiment: Incorporation of [3H]thymidine into estrogen-responsive MCF-7 human breast tumor cells at 10e-5 M; dpm/dish; format: functional; summary of the method: as §4
MCF7 [16] = experiment: Incorporation of [3H]thymidine into estrogen-responsive MCF-7 human breast tumor cells at 10e-8 M with hexestrol; dpm/dish; format: functional; summary of the method: as §4

How did the Ka [1] turn out when `CCCCNC(c1ccccc1O)C(NCCCC)c1ccccc1O` (stereo not given) was run?
Its Ka is “inactive”.

With `CCCCNC(c1ccccc1OC)C(NCCCC)c1ccccc1OC` (stereo not given) as the compound, how does the Ka [2] read?
Its Ka is “inactive”.

How did the Ka [1] turn out when `CCCCNC(c1ccc(O)cc1)C(NCCCC)c1ccc(O)cc1` (racemic) was run?
The Ka was 3.6e+06 M⁻¹.

With `CCCCNC(c1cccc(OC)c1)C(NCCCC)c1cccc(OC)c1` (stereo not given) as the compound, how does the Ka [3] read?
The Ka was “inactive”.

How did the inhibition [4] turn out when `CCCCN1C(c2ccc(O)cc2)C(c2ccc(O)cc2)N(CCCC)C1c1ccccc1` (racemic) was run?
Its inhibition is 39%.

How did the Increase (Rattus norvegicus [5]) turn out when `CCCCNC(c1ccc(O)cc1)C(NCCCC)c1ccc(O)cc1.Cl.Cl` (stereo not given) was run?
Its Increase is 475%.

For `CCNC(c1ccc(OC)cc1)C(NCC)c1ccc(OC)cc1` (stereo not given), which Ka [3] is on record?
The Ka was “inactive”.

Which Ka [2] does the source give for `CCCCNC(c1ccc(OC)cc1)C(NCCCC)c1ccc(OC)cc1` (stereo not given) here?
The Ka was “inactive”.

And the Ka [3]?
Its Ka is “inactive”.

Which inhibition [4] does the source give for `CCCCN1CN(CCCC)C(c2ccc(O)cc2)C1c1ccc(O)cc1` (stereo in doubt; 7d) here?
The inhibition was 0%.

For `CCCCCNC(c1ccc(O)cc1)C(NCCCCC)c1ccc(O)cc1` (stereo not given), which Ka [1] is on record?
The Ka was 2.2e+06 M⁻¹.

How did the Ka [3] turn out when `CCCCCCNC(c1ccc(OC)cc1)C(NCCCCCC)c1ccc(OC)cc1` (stereo not given) was run?
The Ka was “inactive”.

For `CCCCNC(c1ccc(O)cc1)C(NCCCC)c1ccc(O)cc1` (single isomer, unassigned; (-)), which Ka [2] is on record?
Its Ka is 700000 M⁻¹.

Which results are given for `CCCCNC(c1ccc(O)cc1)C(NCCCC)c1ccc(O)cc1.Cl.Cl` (single isomer, unassigned; (+))?
Activity (Rattus norvegicus [6]): 39.4 uM ml-1; Activity (Rattus norvegicus [7]): 101.8 uM ml-1; Activity (Rattus norvegicus [8]): 48.4 uM ml-1; Increase (Rattus norvegicus [9]): 112%; Activity (Rattus norvegicus [10]): 191.7 uM ml-1

For `CCCCCCNC(c1ccc(O)cc1)C(NCCCCCC)c1ccc(O)cc1.Cl.Cl` (stereo not given), which Increase (Rattus norvegicus [11]) is on record?
The Increase was 132%.

And the Ka [1]?
The Ka was 320000 M⁻¹.

`CCNC(c1ccc(O)cc1)C(NCC)c1ccc(O)cc1` (stereo not given) was tested. Which Ka [1] did it give?
The Ka was < 10000 M⁻¹.

With `CC(C)NC(c1ccc(O)cc1)C(NC(C)C)c1ccc(O)cc1` (stereo not given) as the compound, how does the Ka [1] read?
Its Ka is 140000 M⁻¹.

How did the Ka [2] turn out when `CNC(c1ccc(OC)cc1)C(NC)c1ccc(OC)cc1` (stereo not given) was run?
Its Ka is “inactive”.

Which Ka [1] does the source give for `CCCCNC(c1cccc(O)c1)C(NCCCC)c1cccc(O)c1` (stereo not given) here?
The Ka was < 10000 M⁻¹.

Which Ka [2] does the source give for `CNC(c1ccc(O)cc1)C(NC)c1ccc(O)cc1` (stereo not given) here?
The Ka was “inactive”.

For `CCCNC(c1ccc(O)cc1)C(NCCC)c1ccc(O)cc1` (stereo not given), which Ka [1] is on record?
The Ka was 1.1e+06 M⁻¹.

`CC[C@H](c1ccc(O)cc1)[C@@H](CC)c1ccc(O)cc1` [HEXESTROL] was tested. Which Activity (MCF7 [12]) did it give?
The Activity was 16485.

What about the Activity (MCF7 [13]) of the same compound?
The Activity was 120%.

Which inhibition [4] does the source give for `CCCN1CN(CCC)C(c2ccc(O)cc2)C1c1ccc(O)cc1` (racemic) here?
Its inhibition is 66%.

`CCCCN1CN(CCCC)C(c2ccc(O)cc2)C1c1ccc(O)cc1` (single isomer, unassigned; (+)) was tested. Which inhibition [4] did it give?
Its inhibition is 3%.

For `CCCNC(c1ccc(OC)cc1)C(NCCC)c1ccc(OC)cc1` (stereo not given), which Ka [3] is on record?
The Ka was “inactive”.

How did the Ka [2] turn out when `CCCCNC(c1ccc(O)cc1)C(NCCCC)c1ccc(O)cc1` (single isomer, unassigned; (+)) was run?
The Ka was 2.1e+07 M⁻¹.

Which results are given for `CCCCNC(c1ccc(O)cc1)C(NCCCC)c1ccc(O)cc1.Cl.Cl` (single isomer, unassigned; (-))?
Activity (Rattus norvegicus [6]): 42.8 uM ml-1; Activity (Rattus norvegicus [7]): 121.3 uM ml-1; Activity (Rattus norvegicus [8]): 44.9 uM ml-1; Increase (Rattus norvegicus [9]): 115%; Activity (Rattus norvegicus [10]): 183.3 uM ml-1

What does the source list for `CC/C(=C(\c1ccccc1)c1ccc(OCCN(C)C)cc1)c1ccccc1` [TAMOXIFEN]?
Activity (MCF7 [12]): 11225; Activity (MCF7 [13]): 82%

How did the inhibition [4] turn out when `CCCCN1C(=S)N(CCCC)C(c2ccc(O)cc2)C1c1ccc(O)cc1` (racemic) was run?
The inhibition was 75%.

How did the Ka [3] turn out when `COc1ccc(C(NC(C)C)C(NC(C)C)c2ccc(OC)cc2)cc1` (stereo not given) was run?
The Ka was “inactive”.

With `CCCCN1CN(CCCC)C(c2ccc(O)cc2)C1c1ccc(O)cc1` (racemic) [listing 1 of 2 here] as the compound, how does the Increase (Rattus norvegicus [5]) read?
Its Increase is 105%.

Which inhibition [4] does the source give for `CCCCN1CN(CCCC)C(c2ccc(O)cc2)C1c1ccc(O)cc1` (racemic) [listing 2 of 2 here] here?
Its inhibition is 70%.

For `CCCCN1CN(CCCC)C(c2ccc(O)cc2)C1c1ccc(O)cc1` (stereo in doubt; 7c), which inhibition [4] is on record?
The inhibition was 75%.

How did the Ka [2] turn out when `CCCCCNC(c1ccc(OC)cc1)C(NCCCCC)c1ccc(OC)cc1` (stereo not given) was run?
Its Ka is “inactive”.

With `CCCCNC(c1ccc(O)cc1)C(NCCCC)c1ccc(O)cc1.Cl.Cl` (racemic) as the compound, how does the Activity (MCF7 [14]) read?
Its Activity is 79%.

What about the Activity (MCF7 [15]) of the same compound?
The Activity was 10833.

What about the Activity (MCF7 [16]) of the same compound?
Its Activity is 13942.

And the Activity (MCF7 [13])?
The Activity was 101%.

How did the inhibition [4] turn out when `CCCCN1C(c2ccc(O)cc2)C(c2ccc(O)cc2)N(CCCC)C1c1ccc(O)cc1` (racemic) was run?
Its inhibition is 48%.
